Measured values reported in ChEMBL document CHEMBL1275458, “First molecular characterization of group B streptococci with reduced penicillin susceptibility” (2008).
Values after ≈ are worked out from the molar mass of the structure shown.

Each compound was assayed on Streptococcus agalactiae (assay: Antimicrobial activity against penicillin-resistant Streptococcus agalactiae B503 by agar dilution method).
Assay type: functional
Summary of the method: (§1)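 Agar dilution MICs run per the CLSI recommendation. S. pneumoniae ATCC 49619 was included as the quality control strain. β-lactams tested were penicillin G, penicillin V, ampicillin, oxacillin, cefazolin, cefepime, cefotaxime, ceftizoxime and meropenem. Test strains were S. agalactiae clinical sputum isolates and ATCC strains BAA-611 and 12403.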

Compared with `CC1(C)S[C@@H]2[C@H](NC(=O)COc3ccccc3)C(=O)N2[C@H]1C(=O)O` [PENICILLIN V], `CO/N=C(\C(=O)N[C@@H]1C(=O)N2C(C(=O)O)=CCS[C@H]12)c1csc(N)n1` [CEFTIZOXIME] is 130-fold higher in MIC: 0.12 µg/mL (≈ 0.342 µM) for the first, 16 µg/mL (≈ 41.7 µM) for the second.

What follows are compounds tested on Streptococcus pneumoniae (assay: Antimicrobial activity against Streptococcus pneumoniae ATCC 49619 by agar dilution method).
Assay type: functional
Summary of the method: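 MIC by agar dilution per CLSI recommendations. The strain is a penicillin-susceptible S. pneumoniae quality-control strain, run alongside the clinical GBS isolates. β-lactams tested were penicillin G, penicillin V, ampicillin, oxacillin, cefazolin, cefepime, cefotaxime, ceftizoxime and meropenem.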

First: CC1(C)S[C@@H]2[C@H](NC(=O)COc3ccccc3)C(=O)N2[C@H]1C(=O)O [PENICILLIN V]
Second: CO/N=C(\C(=O)N[C@@H]1C(=O)N2C(C(=O)O)=CCS[C@H]12)c1csc(N)n1 [CEFTIZOXIME]
The MIC of the first is 4.2-fold higher: 0.5 µg/mL (≈ 1.43 µM) for the first, 0.12 µg/mL (≈ 0.313 µM) for the second.

The compounds below were run on Streptococcus agalactiae (assay: Antimicrobial activity against penicillin-resistant Streptococcus agalactiae B10 by agar dilution method).
Assay type: functional
Summary of the method: as §1

Going from `CC1(C)S[C@@H]2[C@H](NC(=O)COc3ccccc3)C(=O)N2[C@H]1C(=O)O` [PENICILLIN V] to `CO/N=C(\C(=O)N[C@@H]1C(=O)N2C(C(=O)O)=CCS[C@H]12)c1csc(N)n1` [CEFTIZOXIME], the MIC rises from 0.25 µg/mL (≈ 0.713 µM) to 16 µg/mL (≈ 41.7 µM) (64-fold).

Each compound was assayed on Streptococcus agalactiae (assay: Antimicrobial activity against penicillin-resistant Streptococcus agalactiae ATCC BAA-611 harboring PBP-2X V405A mutant gene by agar dilution method).
Assay type: functional
Summary of the method: as §1

Compared with `CC1(C)S[C@@H]2[C@H](NC(=O)COc3ccccc3)C(=O)N2[C@H]1C(=O)O` [PENICILLIN V], `CO/N=C(\C(=O)N[C@@H]1C(=O)N2C(C(=O)O)=CCS[C@H]12)c1csc(N)n1` [CEFTIZOXIME] is 130-fold higher in MIC: 0.12 µg/mL (≈ 0.342 µM) for the first, 16 µg/mL (≈ 41.7 µM) for the second.

What follows are compounds tested on Streptococcus agalactiae (assay: Antimicrobial activity against penicillin-resistant Streptococcus agalactiae B6 by agar dilution method).
Assay type: functional
Summary of the method: as §1

Compared with `CC1(C)S[C@@H]2[C@H](NC(=O)COc3ccccc3)C(=O)N2[C@H]1C(=O)O` [PENICILLIN V], `CO/N=C(\C(=O)N[C@@H]1C(=O)N2C(C(=O)O)=CCS[C@H]12)c1csc(N)n1` [CEFTIZOXIME] is 64-fold higher in MIC: 0.5 µg/mL (≈ 1.43 µM) for the first, 32 µg/mL (≈ 83.5 µM) for the second.

The compounds below were run on Streptococcus agalactiae (assay: Antimicrobial activity against penicillin-resistant Streptococcus agalactiae B514 by agar dilution method).
Assay type: functional
Summary of the method: as §1

Compared with `CC1(C)S[C@@H]2[C@H](NC(=O)COc3ccccc3)C(=O)N2[C@H]1C(=O)O` [PENICILLIN V], `CO/N=C(\C(=O)N[C@@H]1C(=O)N2C(C(=O)O)=CCS[C@H]12)c1csc(N)n1` [CEFTIZOXIME] is 130-fold higher in MIC: 0.25 µg/mL (≈ 0.713 µM) for the first, 32 µg/mL (≈ 83.5 µM) for the second.

What follows are compounds tested on Streptococcus agalactiae (assay: Antimicrobial activity against penicillin-resistant Streptococcus agalactiae B68 by agar dilution method).
Assay type: functional
Summary of the method: as §1

Compared with `CC1(C)S[C@@H]2[C@H](NC(=O)COc3ccccc3)C(=O)N2[C@H]1C(=O)O` [PENICILLIN V], `CO/N=C(\C(=O)N[C@@H]1C(=O)N2C(C(=O)O)=CCS[C@H]12)c1csc(N)n1` [CEFTIZOXIME] is 16-fold higher in MIC: 0.25 µg/mL (≈ 0.713 µM) for the first, 4 µg/mL (≈ 10.4 µM) for the second.

Each compound was assayed on Streptococcus agalactiae (assay: Antimicrobial activity against penicillin-resistant Streptococcus agalactiae B7 by agar dilution method).
Assay type: functional
Summary of the method: as §1

First: CC1(C)S[C@@H]2[C@H](NC(=O)COc3ccccc3)C(=O)N2[C@H]1C(=O)O [PENICILLIN V]
Second: CO/N=C(\C(=O)N[C@@H]1C(=O)N2C(C(=O)O)=CCS[C@H]12)c1csc(N)n1 [CEFTIZOXIME]
The MIC of the first is 33-fold lower: 0.12 µg/mL (≈ 0.342 µM) for the first, 4 µg/mL (≈ 10.4 µM) for the second.

The compounds below were run on Streptococcus agalactiae (assay: Antimicrobial activity against penicillin-resistant Streptococcus agalactiae B12 by agar dilution method).
Assay type: functional
Summary of the method: as §1

Compared with `CC1(C)S[C@@H]2[C@H](NC(=O)COc3ccccc3)C(=O)N2[C@H]1C(=O)O` [PENICILLIN V], `CO/N=C(\C(=O)N[C@@H]1C(=O)N2C(C(=O)O)=CCS[C@H]12)c1csc(N)n1` [CEFTIZOXIME] is 64-fold higher in MIC: 0.5 µg/mL (≈ 1.43 µM) for the first, 32 µg/mL (≈ 83.5 µM) for the second.

These compounds were tested on Streptococcus agalactiae (assay: Antimicrobial activity against penicillin-resistant Streptococcus agalactiae B502 by agar dilution method).
Assay type: functional
Summary of the method: as §1

First: CC1(C)S[C@@H]2[C@H](NC(=O)COc3ccccc3)C(=O)N2[C@H]1C(=O)O [PENICILLIN V]
Second: CO/N=C(\C(=O)N[C@@H]1C(=O)N2C(C(=O)O)=CCS[C@H]12)c1csc(N)n1 [CEFTIZOXIME]
The MIC of the first is 64-fold lower: 0.25 µg/mL (≈ 0.713 µM) for the first, 16 µg/mL (≈ 41.7 µM) for the second.

These compounds were tested on Streptococcus agalactiae (assay: Antimicrobial activity against penicillin-resistant Streptococcus agalactiae B60 by agar dilution method).
Assay type: functional
Summary of the method: as §1

First: CC1(C)S[C@@H]2[C@H](NC(=O)COc3ccccc3)C(=O)N2[C@H]1C(=O)O [PENICILLIN V]
Second: CO/N=C(\C(=O)N[C@@H]1C(=O)N2C(C(=O)O)=CCS[C@H]12)c1csc(N)n1 [CEFTIZOXIME]
The MIC of the first is 130-fold lower: 0.25 µg/mL (≈ 0.713 µM) for the first, 32 µg/mL (≈ 83.5 µM) for the second.

Each compound was assayed on Streptococcus agalactiae (assay: Antimicrobial activity against penicillin-resistant Streptococcus agalactiae B40 by agar dilution method).
Assay type: functional
Summary of the method: as §1

Compared with `CC1(C)S[C@@H]2[C@H](NC(=O)COc3ccccc3)C(=O)N2[C@H]1C(=O)O` [PENICILLIN V], `CO/N=C(\C(=O)N[C@@H]1C(=O)N2C(C(=O)O)=CCS[C@H]12)c1csc(N)n1` [CEFTIZOXIME] is 64-fold higher in MIC: 0.5 µg/mL (≈ 1.43 µM) for the first, 32 µg/mL (≈ 83.5 µM) for the second.

The compounds below were run on Streptococcus agalactiae (assay: Antimicrobial activity against penicillin-susceptible Streptococcus agalactiae ATCC 12403 by agar dilution method).

Going from `CC1(C)S[C@@H]2[C@H](NC(=O)COc3ccccc3)C(=O)N2[C@H]1C(=O)O` [PENICILLIN V] to `CO/N=C(\C(=O)N[C@@H]1C(=O)N2C(C(=O)O)=CCS[C@H]12)c1csc(N)n1` [CEFTIZOXIME], the MIC rises from 0.03 µg/mL (≈ 0.0856 µM) to 0.12 µg/mL (≈ 0.313 µM) (4-fold).

The compounds below were run on Streptococcus agalactiae (assay: Antimicrobial activity against penicillin-resistant Streptococcus agalactiae B513 by agar dilution method).
Assay type: functional
Summary of the method: as §1

Compared with `CC1(C)S[C@@H]2[C@H](NC(=O)COc3ccccc3)C(=O)N2[C@H]1C(=O)O` [PENICILLIN V], `CO/N=C(\C(=O)N[C@@H]1C(=O)N2C(C(=O)O)=CCS[C@H]12)c1csc(N)n1` [CEFTIZOXIME] is 64-fold higher in MIC: 1 µg/mL (≈ 2.85 µM) for the first, 64 µg/mL (≈ 167 µM) for the second.

Each compound was assayed on Streptococcus agalactiae (assay: Antimicrobial activity against penicillin-susceptible Streptococcus agalactiae ATCC BAA-611 by agar dilution method).

Compared with `CC1(C)S[C@@H]2[C@H](NC(=O)COc3ccccc3)C(=O)N2[C@H]1C(=O)O` [PENICILLIN V], `CO/N=C(\C(=O)N[C@@H]1C(=O)N2C(C(=O)O)=CCS[C@H]12)c1csc(N)n1` [CEFTIZOXIME] is 4-fold higher in MIC: 0.03 µg/mL (≈ 0.0856 µM) for the first, 0.12 µg/mL (≈ 0.313 µM) for the second.

What follows are compounds tested on Streptococcus agalactiae (assay: Antimicrobial activity against penicillin-resistant Streptococcus agalactiae B516 by agar dilution method).
Assay type: functional
Summary of the method: as §1

First: CC1(C)S[C@@H]2[C@H](NC(=O)COc3ccccc3)C(=O)N2[C@H]1C(=O)O [PENICILLIN V]
Second: CO/N=C(\C(=O)N[C@@H]1C(=O)N2C(C(=O)O)=CCS[C@H]12)c1csc(N)n1 [CEFTIZOXIME]
The MIC of the first is 64-fold lower: 0.25 µg/mL (≈ 0.713 µM) for the first, 16 µg/mL (≈ 41.7 µM) for the second.

The compounds below were run on Streptococcus agalactiae (assay: Antimicrobial activity against penicillin-resistant Streptococcus agalactiae B8 by agar dilution method).
Assay type: functional
Summary of the method: as §1

Compared with `CC1(C)S[C@@H]2[C@H](NC(=O)COc3ccccc3)C(=O)N2[C@H]1C(=O)O` [PENICILLIN V], `CO/N=C(\C(=O)N[C@@H]1C(=O)N2C(C(=O)O)=CCS[C@H]12)c1csc(N)n1` [CEFTIZOXIME] is 260-fold higher in MIC: 0.25 µg/mL (≈ 0.713 µM) for the first, 64 µg/mL (≈ 167 µM) for the second.

Each compound was assayed on Streptococcus agalactiae (assay: Antimicrobial activity against penicillin-resistant Streptococcus agalactiae ATCC BAA-611 harboring PBP-2X Q557E mutant gene by agar dilution method).
Assay type: functional
Summary of the method: as §1

First: CC1(C)S[C@@H]2[C@H](NC(=O)COc3ccccc3)C(=O)N2[C@H]1C(=O)O [PENICILLIN V]
Second: CO/N=C(\C(=O)N[C@@H]1C(=O)N2C(C(=O)O)=CCS[C@H]12)c1csc(N)n1 [CEFTIZOXIME]
The MIC of the first is 64-fold lower: 0.5 µg/mL (≈ 1.43 µM) for the first, 32 µg/mL (≈ 83.5 µM) for the second.

These compounds were tested on Streptococcus agalactiae (assay: Antimicrobial activity against penicillin-resistant Streptococcus agalactiae B1 by agar dilution method).
Assay type: functional
Summary of the method: as §1

Going from `CC1(C)S[C@@H]2[C@H](NC(=O)COc3ccccc3)C(=O)N2[C@H]1C(=O)O` [PENICILLIN V] to `CO/N=C(\C(=O)N[C@@H]1C(=O)N2C(C(=O)O)=CCS[C@H]12)c1csc(N)n1` [CEFTIZOXIME], the MIC rises from 0.25 µg/mL (≈ 0.713 µM) to 128 µg/mL (≈ 334 µM) (510-fold).
